Molecules are shown by their SMILES.

One assay deals with Bacillus subtilis. The assay is described as follows: Antimicrobial activity against Bacillus subtilis NCIM 2063 at 5 ug/disk after 24 hrs by disk diffusion method. The format is functional. As to conditions: NCIM 2063, 24 h, read-out: DIZ. Summed up: (§1)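 Disc diffusion on Mueller–Hinton agar. 100 µl of bacterial suspension at 10⁸ CFU/ml is spread on the plate. Discs carry test compounds at two loadings, dissolved in DMSO; DMSO alone serves as negative control. Ofloxacin disc is the positive reference. Plates are incubated at 37 °C for 24 h, and the inhibition zone diameter is measured.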

In a further assay the test system is Bacillus cereus. The assay is described as follows: Antimicrobial activity against Bacillus cereus NCIM 2155 at 5 ug/disk after 24 hrs by disk diffusion method. As to conditions: NCIM 2155, 24 h, read-out: DIZ. The format is functional. The method, boiled down: as §1
Another assay has as its system Aliivibrio fischeri. Put plainly: Antimicrobial activity against Vibrio fischeri NCIM 2154 at 5 ug/disk after 24 hrs by disk diffusion method. The format is functional. As to conditions: NCIM 2154, 24 h, read-out: DIZ. The method, boiled down:
(§2)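 Reference disc of ofloxacin at 5 µg/disc, used to check the sensitivity of each bacterial strain. 100 µl of inoculum at 10⁸ CFU/ml was spread on Mueller–Hinton agar and incubated at 37 °C for 24 h. The read-out was inhibition zone diameter.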

A further assay has as its system Salmonella typhimurium. The assay is described as follows: Antimicrobial activity against Salmonella Typhimurium NCIM 2501 at 5 ug/disk after 24 hrs by disk diffusion method. The format is functional, Salmonella enterica subsp. enterica serovar Typhimurium. As to conditions: Salmonella enterica, NCIM 2501, 24 h; read-out: DIZ. Summed up:
as §2

Assay [1] concerns Rhodococcus corynebacterioides. Put plainly: Antimicrobial activity against Corynebacterium rubrum NCIM 2252 at 5 ug/disk after 24 hrs by disk diffusion method. As to conditions: Rhodococcoides corynebacterioides, NCIM 2252, 24 h; read-out: DIZ. The format is functional. The method, boiled down:
as §1

A further assay concerns Staphylococcus. The assay is described as follows: Antimicrobial activity against Staphylococcus albus NCIM 2178 at 5 ug/disk after 24 hrs by disk diffusion method. The format is functional. As to conditions: NCIM 2178, 24 h, read-out: DIZ. Summed up:
as §2

The subject of the next assay is Proteus vulgaris. Put plainly: Antimicrobial activity against Proteus vulgaris NCIM 2027 at 5 ug/disk after 24 hrs by disk diffusion method. The assay is classed as functional. As to conditions: NCIM 2027, 24 h, read-out: DIZ. Summed up:
as §1

For another assay, the system named is Klebsiella aerogenes. Put plainly: Antimicrobial activity against Klebsiella aerogenes NCIM 2239 at 5 ug/disk after 24 hrs by disk diffusion method. The format is functional. As to conditions: NCIM 2239, 24 h, read-out: DIZ. The method, boiled down: as §1
For the next assay, the system named is Pseudomonas aeruginosa. Put plainly: Antimicrobial activity against Pseudomonas aeruginosa NCIM 2200 at 5 ug/disk after 24 hrs by disk diffusion method. The format is functional. As to conditions: NCIM 2200, 24 h, read-out: DIZ. Summed up:
as §2

The subject of a further assay is Escherichia coli. The assay is described as follows: Antimicrobial activity against Escherichia coli NCIM 2065 at 5 ug/disk after 24 hrs by disk diffusion method. The assay is classed as functional. As to conditions: NCIM 2065, 24 h, read-out: DIZ. The method, boiled down: as §1

For `CC1COc2c(N3CCN(C)CC3)c(F)cc3c(=O)c(C(=O)O)cn1c23` (stereo not given) [OFLOXACIN], the zone of inhibition at 5 µg/disc amounted to 24 mm with Bacillus subtilis; 19 mm in the assay with Bacillus cereus; 27 mm with Aliivibrio fischeri; 21 mm in the assay on Salmonella typhimurium; 25 mm in assay [1]; 21 mm in the assay on Staphylococcus. Besides, the zone of inhibition at 5 µg/disc in the assay with Proteus vulgaris is 19 mm; with Klebsiella aerogenes, 24 mm; in the assay on Pseudomonas aeruginosa, 22 mm; in the assay with Escherichia coli it was 23 mm.

Source of the values: ChEMBL document CHEMBL1138564, “Microwave-induced synthesis and anti-microbial activities of 7,10,11,12-tetrahydrobenzo[c]acridin-8(9H)-one derivatives” (2009).
